In ChEMBL document CHEMBL3352743, “Chemically accessible hsp90 inhibitor that does not induce a heat shock response” (ACS Med Chem Lett, 2014):
In brackets after ≈: the same amount, converted by molar mass. Activity calls are given as the source filed them. No cut-off for these calls is given here. Peptide text beside a SMILES is read from it.

Legend:
[1] = Cytotoxicity against human MIAPaCa2 cells after 72 hrs by CCK8 assay; type: functional, cell-based; details: MIA PaCa-2, 72 h
[2] = Solubility in 80% EtOH/20% water; type: physicochemical
[3] = Cytotoxicity against human HCT116 cells after 72 hrs by CCK8 assay; type: functional, cell-based; details: HCT-116, 72 h
[4] = target: Heat shock protein HSP 90-beta (Homo sapiens) (UniProt P08238); assay: Binding affinity to HSP90 in human MIAPaCa2 cells by coomassie blue staining and Western blotting based pull down assay; type: cell-based; details: MIA PaCa-2
Heat shock protein HSP 90-beta (Homo sapiens), sequence (P08238 whole entry): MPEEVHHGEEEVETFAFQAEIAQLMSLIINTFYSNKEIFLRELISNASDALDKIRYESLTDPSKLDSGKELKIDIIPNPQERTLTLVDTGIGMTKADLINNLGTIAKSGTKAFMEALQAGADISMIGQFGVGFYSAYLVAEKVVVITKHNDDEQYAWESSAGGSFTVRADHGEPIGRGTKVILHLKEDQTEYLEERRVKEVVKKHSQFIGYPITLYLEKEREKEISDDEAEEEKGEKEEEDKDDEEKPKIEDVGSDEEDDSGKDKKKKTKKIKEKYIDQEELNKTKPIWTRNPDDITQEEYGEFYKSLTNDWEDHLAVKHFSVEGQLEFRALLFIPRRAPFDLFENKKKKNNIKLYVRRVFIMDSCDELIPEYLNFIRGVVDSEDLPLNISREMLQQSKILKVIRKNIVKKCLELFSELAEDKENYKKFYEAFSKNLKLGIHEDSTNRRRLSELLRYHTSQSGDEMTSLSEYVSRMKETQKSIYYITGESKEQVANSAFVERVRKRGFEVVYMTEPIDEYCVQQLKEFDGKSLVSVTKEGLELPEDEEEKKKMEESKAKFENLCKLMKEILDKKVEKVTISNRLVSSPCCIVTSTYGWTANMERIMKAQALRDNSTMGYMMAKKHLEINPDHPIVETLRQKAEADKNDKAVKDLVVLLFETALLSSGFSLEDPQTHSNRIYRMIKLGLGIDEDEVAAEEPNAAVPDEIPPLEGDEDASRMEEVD
How it was run: (§1)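 Biotin-tagged analogue (0.1 mg) incubated in HCT-116 or MiaPaCa-2 cell lysate, then recovered on NeutrAvidin beads. Bound proteins eluted in sample buffer, visualized by Coomassie stain or Western blot, and identified by nano-LC/MS/MS. Image representative of 3 independent assays.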

[5] = target: Heat shock protein HSP 90-beta (Homo sapiens) (UniProt P08238); assay: Binding affinity to HSP90 in human HCT116 cells by coomassie blue staining and Western blotting based pull down assay; type: cell-based; details: HCT-116; how it was run: as §1
[6] = Reduction in HSP70 protein expression in human HCT116 cells at IC50 level by western blotting method; type: functional, cell-based; details: HCT-116
[7] = Reduction in HSF1 protein expression in human MIAPaCa2 cells at 50 uM by western blotting method relative to untreated control; type: functional, cell-based; details: MIA PaCa-2
[8] = Reduction in HSP27 protein expression in human MIAPaCa2 cells at IC50 level by western blotting method; type: functional, cell-based; details: MIA PaCa-2
[9] = Reduction in HSP90 protein expression in human HCT116 cells at 50 uM by western blotting method relative to untreated control; type: functional, cell-based; details: HCT-116
[10] = Reduction in HSP40 protein expression in human HCT116 cells at IC50 level by western blotting method; type: functional, cell-based; details: HCT-116
HCT-116 [11] = assay: Induction of apoptosis in human HCT116 cells assessed as caspase 3/7 activation at 50 uM after 24 hrs by luminometry; type: functional
[12] = Reduction in HSP27 protein expression in human MIAPaCa2 cells at 50 uM by western blotting method relative to untreated control; type: functional, cell-based; details: MIA PaCa-2
[13] = Reduction in HSP40 protein expression in human MIAPaCa2 cells at 50 uM by western blotting method relative to untreated control; type: functional, cell-based; details: MIA PaCa-2
[14] = Reduction in HSP40 protein expression in human HCT116 cells at 50 uM by western blotting method relative to untreated control; type: functional, cell-based; details: HCT-116
[15] = Reduction in HSP27 protein expression in human HCT116 cells at 50 uM by western blotting method relative to untreated control; type: functional, cell-based; details: HCT-116
[16] = Reduction in HSP90 protein expression in human MIAPaCa2 cells at 50 uM by western blotting method relative to untreated control; type: functional, cell-based; details: MIA PaCa-2
HCT-116 [17] = assay: Induction of apoptosis in human HCT116 cells at 50 uM after 24 hrs by annexin V and 7-AAD staining based flow cytometry; type: functional
[18] = Reduction in HSF1 protein expression in human MIAPaCa2 cells at IC50 level by western blotting method; type: functional, cell-based; details: MIA PaCa-2
[19] = Reduction in HSF1 protein expression in human HCT116 cells at 50 uM by western blotting method relative to untreated control; type: functional, cell-based; details: HCT-116
[20] = Reduction in HSP90 protein expression in human MIAPaCa2 cells at IC50 level by western blotting method; type: functional, cell-based; details: MIA PaCa-2
[21] = Reduction in HSP70 protein expression in human MIAPaCa2 cells at 50 uM by western blotting method relative to untreated control; type: functional, cell-based; details: MIA PaCa-2
[22] = Reduction in HSP70 protein expression in human HCT116 cells at 50 uM by western blotting method relative to untreated control; type: functional, cell-based; details: HCT-116
MIA PaCa-2 [23] = assay: Induction of apoptosis in human MIAPaCa2 cells assessed as caspase 3/7 activation at 50 uM after 24 hrs by luminometry; type: functional
[24] = Reduction in HSP70 protein expression in human MIAPaCa2 cells at IC50 level by western blotting method; type: functional, cell-based; details: MIA PaCa-2
MIA PaCa-2 [25] = assay: Induction of cell cycle arrest in human MIAPaCa2 cells assessed as accumulation at G0/G1 phase at 5 uM after 24 hrs by propidium iodide staining based cytometry; type: functional
[26] = Reduction in HSP40 protein expression in human MIAPaCa2 cells at IC50 level by western blotting method; type: functional, cell-based; details: MIA PaCa-2
[27] = Reduction in HSP27 protein expression in human HCT116 cells at IC50 level by western blotting method; type: functional, cell-based; details: HCT-116
[28] = Reduction in HSF1 protein expression in human HCT116 cells at IC50 level by western blotting method; type: functional, cell-based; details: HCT-116
HCT-116 [29] = assay: Induction of cell cycle arrest in human HCT116 cells assessed as accumulation at G0/G1 phase at 5 uM after 24 hrs by propidium iodide staining based cytometry; type: functional
[30] = target: Heat shock protein HSP 90-beta (Oryctolagus cuniculus) (UniProt P30947); assay: Inhibition of HSP90 in rabbit reticulocyte lysates at 5 uM […] by firefly luciferase protein re-folding assay; details: in the assay text read “2 hrs” for “5 hrs”
Heat shock protein HSP 90-beta (Oryctolagus cuniculus), sequence (P30947 whole entry): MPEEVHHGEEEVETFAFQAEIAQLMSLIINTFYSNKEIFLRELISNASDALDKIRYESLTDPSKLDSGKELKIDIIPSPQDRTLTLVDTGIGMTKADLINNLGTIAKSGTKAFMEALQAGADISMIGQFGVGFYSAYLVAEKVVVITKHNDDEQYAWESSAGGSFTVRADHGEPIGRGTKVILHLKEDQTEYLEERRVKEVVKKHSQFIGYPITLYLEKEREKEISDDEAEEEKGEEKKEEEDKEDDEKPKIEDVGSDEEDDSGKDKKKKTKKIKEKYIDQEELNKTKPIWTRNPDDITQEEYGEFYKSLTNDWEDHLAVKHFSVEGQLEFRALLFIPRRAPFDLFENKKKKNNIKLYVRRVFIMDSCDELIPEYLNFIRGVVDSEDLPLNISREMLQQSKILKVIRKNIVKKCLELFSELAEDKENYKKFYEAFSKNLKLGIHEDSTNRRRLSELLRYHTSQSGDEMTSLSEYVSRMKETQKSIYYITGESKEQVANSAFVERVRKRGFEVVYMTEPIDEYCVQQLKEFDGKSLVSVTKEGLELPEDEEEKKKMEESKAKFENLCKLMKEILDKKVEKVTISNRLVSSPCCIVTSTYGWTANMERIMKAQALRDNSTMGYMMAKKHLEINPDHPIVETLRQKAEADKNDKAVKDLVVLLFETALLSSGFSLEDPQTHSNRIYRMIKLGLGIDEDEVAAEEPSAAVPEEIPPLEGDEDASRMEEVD
How it was run: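 Denatured firefly luciferase incubated for 2 h in rabbit reticulocyte lysate pretreated with compound. Refolding read as luciferase activity relative to control. Mean ± SEM, n = 3.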

[31] = Reduction in HSP90 protein expression in human HCT116 cells at IC50 level by western blotting method; type: functional, cell-based; details: HCT-116
[32] = target: Heat shock protein HSP 90-beta (Oryctolagus cuniculus) (UniProt P30947); assay: Inhibition of HSP90 in rabbit reticulocyte lysates at 5 uM pre-incubated for 2 hrs by firefly luciferase protein re-folding assay
[33] = target: Heat shock protein HSP 90-beta (Oryctolagus cuniculus) (UniProt P30947); details: 100 nM
[34] = Induction of heat shock response in human HCT116 cells assessed as HSP40 protein expression at IC50 level by western blotting method relative to untreated control; type: cell-based; details: hct-116
[35] = Induction of heat shock response in human HCT116 cells assessed as HSP70 protein expression at IC50 level by western blotting method relative to untreated control; type: cell-based; details: hct-116
MIA PaCa-2 [36] = assay: Induction of apoptosis in human MIAPaCa2 cells assessed as caspase 3/7 activation at 1000 nM after 24 hrs by luminometry; type: functional
[37] = Induction of heat shock response in human HCT116 cells assessed as HSP90 protein expression at IC50 level by western blotting method relative to untreated control; type: cell-based; details: hct-116
HCT-116 [38] = assay: Induction of apoptosis in human HCT116 cells at 1000 nM after 24 hrs by annexin V and 7-AAD staining based flow cytometry; type: functional
[39] = Induction of heat shock response in human MIAPaCa2 cells assessed as HSP90 protein expression at IC50 level by western blotting method relative to untreated control; type: cell-based; details: mia paca-2
How it was run: (§2)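 MiaPaCa-2 cells, run alongside HCT-116, treated with compound at the line's level and also at 10-fold above it. Western blotting measured HSF1, hsp90, hsp70, hsp40 and hsp27 protein levels, quantified as fold change versus untreated control.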

[40] = Induction of heat shock response in human MIAPaCa2 cells assessed as HSP27 protein expression at IC50 level by western blotting method relative to untreated control; type: cell-based; details: mia paca-2; how it was run: as §2
[41] = Induction of heat shock response in human HCT116 cells assessed as HSF1 protein expression at IC50 level by western blotting method relative to untreated control; type: cell-based; details: hct-116
[42] = Induction of heat shock response in human HCT116 cells assessed as HSP27 protein expression at IC50 level by western blotting method relative to untreated control; type: cell-based; details: hct-116
[43] = Induction of heat shock response in human MIAPaCa2 cells assessed as HSP40 protein expression at IC50 level by western blotting method relative to untreated control; type: cell-based; details: mia paca-2
[44] = Induction of heat shock response in human MIAPaCa2 cells assessed as HSF1 protein expression at IC50 level by western blotting method relative to untreated control; type: cell-based; details: mia paca-2
HCT-116 [45] = assay: Induction of apoptosis in human HCT116 cells assessed as caspase 3/7 activation at 1000 nM after 24 hrs by luminometry; type: functional
[46] = Induction of heat shock response in human MIAPaCa2 cells assessed as HSP70 protein expression at IC50 level by western blotting method relative to untreated control; type: cell-based; details: mia paca-2
[47] = 80% EtOH/20% water, read-out: solubility

## CC(C)C[C@@H]1NC(=O)[C@H](C(C)C)N(C)C(=O)[C@@H](CC(C)C)NC(=O)[C@@H](Cc2ccccc2)NC(=O)[C@@H](C(c2ccccc2)c2ccccc2)NC1=O
[1]
  IC50: 12.8 µM
[2]; [47]
  solubility: 2100 µg/mL (≈ 2960 µM)
[3]
  IC50: 7.6 µM

## CC(C)C[C@@H]1NC(=O)[C@H](C(C)C)N(C)C(=O)[C@@H](CC(C)C)NC(=O)[C@@H](Cc2ccccn2)NC(=O)[C@@H](C(c2ccccc2)c2ccccc2)NC1=O
[1]
  IC50: 23.6 µM
[3]
  IC50: 18.1 µM

## CC(C)C[C@@H]1NC(=O)[C@H](C(C)C)N(C)C(=O)[C@@H](CC(C)C)NC(=O)[C@@H](Cc2cccnc2)NC(=O)[C@@H](C(c2ccccc2)c2ccccc2)NC1=O
[1]
  IC50: 23 µM
[3]
  IC50: 20.8 µM

## CC(C)C[C@@H]1NC(=O)[C@H](C(C)C)N(C)C(=O)[C@@H](CC(C)C)NC(=O)[C@@H](Cc2ccncc2)NC(=O)[C@@H](C(c2ccccc2)c2ccccc2)NC1=O
[1]
  IC50: 18.5 µM
[3]
  IC50: 15.7 µM

## CC(C)C[C@@H]1NC(=O)[C@H](C(C)C)N(C)C(=O)[C@@H](CC(C)C)NC(=O)[C@@H](Cc2c[nH]c3ccccc23)NC(=O)[C@@H](C(c2ccccc2)c2ccccc2)NC1=O
[1]
  IC50: 4.5 µM
[2]; [47]
  solubility: 1900 µg/mL (≈ 2540 µM)
[3]
  IC50: 3.9 µM

## COc1ccc(C[C@H]2NC(=O)[C@@H](C(c3ccccc3)c3ccccc3)NC(=O)[C@H](CC(C)C)NC(=O)[C@H](C(C)C)N(C)C(=O)[C@@H](CC(C)C)NC2=O)cc1
[1]
  IC50: 4.4 µM
[2]; [47]
  solubility: 1500 µg/mL (≈ 2030 µM)
[3]
  IC50: 5.1 µM

## CC(C)C[C@H]1NC(=O)[C@@H](Cc2cscn2)NC(=O)[C@@H](C(c2ccccc2)c2ccccc2)NC(=O)[C@H](CCCCNC(=O)CCOCCOCCOCCOCCNC(=O)CCCC[C@@H]2SC[C@@H]3NC(=O)N[C@@H]32)NC(=O)[C@H](C(C)C)N(C)C1=O
[4]
  Activity: Active
[5]
  Activity: Active

## CC(C)C[C@@H]1NC(=O)[C@H](C(C)C)N(C)C(=O)[C@@H](CC(C)C)NC(=O)[C@@H](Cc2cscn2)NC(=O)[C@@H](C(c2ccccc2)c2ccccc2)NC1=O (HELM PEPTIDE1{L.[O=C([C@H](N[*:1])C(c1ccccc1)c1ccccc1)[*:2]].[O=C([C@@H](Cc1cscn1)N[*:1])[*:2]].[dL].[meV]}$PEPTIDE1,PEPTIDE1,1:R1-5:R2$$$V2.0)
[6]
  inhibition: Active
[7]
  fold change (FC): 2
[8]
  inhibition: Active
[9]
  fold change (FC): 2
[10]
  inhibition: Active
HCT-116 [11]
  fold change (FC): 4
[12]
  fold change (FC): 2
[13]
  fold change (FC): 2
[1]
  IC50: 5.5 µM
[14]
  fold change (FC): 2
[15]
  fold change (FC): 2
[16]
  fold change (FC): 2
HCT-116 [17]
  Activity: 75%
[18]
  inhibition: Active
[19]
  fold change (FC): 2
[20]
  inhibition: Active
[21]
  fold change (FC): 2
[22]
  fold change (FC): 2
[2]; buffer
  solubility: 9500 µg/mL (≈ 13300 µM)
MIA PaCa-2 [23]
  fold change (FC): 4
[24]
  inhibition: Active
MIA PaCa-2 [25]
  Activity: Active
[26]
  inhibition: Active
[27]
  inhibition: Active
[28]
  inhibition: Active
HCT-116 [29]
  Activity: Active
[30]
  inhibition: 42%
[31]
  inhibition: Active
[3]
  IC50: 5 µM

## CC(C)C[C@@H]1NC(=O)[C@H](C(C)C)N(C)C(=O)[C@@H](CC(C)C)NC(=O)[C@@H](Cc2ccccc2)NC(=O)[C@@H]([C@H](OCc2ccccc2)c2ccccc2)NC1=O (HELM PEPTIDE1{L.[O=C([C@H](N[*:1])[C@H](OCc1ccccc1)c1ccccc1)[*:2]].[dF].[dL].[meV]}$PEPTIDE1,PEPTIDE1,1:R1-5:R2$$$V2.0)
[1]
  IC50: 7.8 µM
[32]
  inhibition: 25%
[2]; [47]
  solubility: 5200 µg/mL (≈ 7030 µM)
[3]
  IC50: 7.4 µM

## C=CCNC1=C2C[C@@H](C)C[C@H](OC)[C@H](O)[C@@H](C)/C=C(\C)[C@H](OC(N)=O)[C@@H](OC)/C=C\C=C(/C)C(=O)NC(=CC1=O)C2=O [TANESPIMYCIN]
[33]
  inhibition: 17%
[34]
  fold change (FC): 2
[35]
  fold change (FC): 2
MIA PaCa-2 [36]
  fold change (FC): 2
[37]
  fold change (FC): 2
HCT-116 [38]
  Activity: 25%
[39]
  fold change (FC): 2
[40]
  fold change (FC): 2
[41]
  fold change (FC): 2
[42]
  fold change (FC): 2
[43]
  fold change (FC): 2
[44]
  fold change (FC): 2
HCT-116 [45]
  fold change (FC): 2
[46]
  fold change (FC): 2
